Measured values from ChEMBL document CHEMBL1157686, “Synthesis, stereoelectronic characterization and antiparasitic activity of new 1-benzenesulfonyl-2-methyl-1,2,3,4-tetrahydroquinolines” (Bioorg Med Chem, 2010).
pIC50: −log10 of the molar value.

Legend:
Plasmodium falciparum = assay: Antiplasmodial activity against chloroquine and pyrimethamine-resistant Plasmodium falciparum K1 infected in rat L6 cells; format: functional, organism-based
How it was run: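 P. falciparum K1 (chloroquine- and pyrimethamine-resistant) tested in vitro following an earlier-published method. Compounds were run in duplicate over 0.2–300 μM. Values are the mean of four determinations (two per experiment, two independent experiments).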

L6 = assay: Cytotoxicity against rat L6 cells; format: cell-based
How it was run: (§1)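 Protocol follows an earlier published method. Compounds were tested in duplicate over 0.2–300 μM.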

[1] = Selectivity index, ratio of IC50 for rat L6 cells to IC50 for Trypanosoma cruzi infected in rat L6 cells; format: toxicity, cell-based; settings: read-out: Ratio IC50
How it was run: (§2)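 SI = IC50 in rat L6 cells / IC50 against the parasite (T. cruzi or P. falciparum K1). Both IC50s came from duplicate in vitro runs over 0.2–300 μM following an earlier-published method, each averaged from four determinations across two independent experiments.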

[2] = Selectivity index, ratio of IC50 for rat L6 cells to IC50 for chloroquine and pyrimethamine-resistant Plasmodium falciparum K1 infected in rat L6 cells; format: toxicity, cell-based; settings: read-out: Ratio IC50; how it was run: as §2
[3] = Ratio of compound IC50 to podophyllotoxin IC50 for rat L6 cells; format: cell-based; settings: read-out: Ratio IC50
[4] = system: Trypanosoma brucei rhodesiense; assay: Antitrypanosomal activity against Trypanosoma brucei rhodesiense infected in rat L6 cells; format: functional, organism-based; how it was run: as §1
Trypanosoma cruzi [5] = assay: Antitrypanosomal activity against Trypanosoma cruzi infected in rat L6 cells; format: functional, organism-based; how it was run: as §1
Leishmania donovani = assay: Antileishmanial activity against Leishmania donovani infected in rat L6 cells; format: functional, organism-based; how it was run: as §1
Trypanosoma cruzi [6] = assay: Ratio of compound IC50 to benznidazole IC50 for Trypanosoma cruzi infected in rat L6 cells; format: functional

Compound	pIC50 (Plasmodium falciparum)	pIC50 (L6)	selectivity ratio [1]	selectivity ratio [2]	selectivity ratio [3]	pIC50 [4]	pIC50 (Trypanosoma cruzi [5])	pIC50 (Leishmania donovani)	Ratio IC50 (Trypanosoma cruzi [6])
CC1CCc2ccccc2N1S(=O)(=O)c1cccc([N+](=O)[O-])c1 (stereo unspecified)	4.99	3.73	5.85	18.1	590	4.48	4.50	4.60	–
CC1CCc2ccccc2N1 (stereo unspecified)	< 4.47	3.60	1.32	< 7.32	–	4.06	3.72	< 3.21	–
CC1CCc2ccccc2N1S(=O)(=O)c1ccccc1 (stereo unspecified)	4.88	4.15	3.29	5.28	590	4.28	4.67	3.76	–
CC(=O)Nc1ccc(S(=O)(=O)N2c3ccccc3CCC2C)cc1 (stereo unspecified)	< 4.84	4.28	2.42	< 3.58	590	4.30	4.67	4.30	–
Cc1ccc(S(=O)(=O)N2c3ccccc3CCC2C)cc1 (stereo unspecified)	4.96	5.31	0.29	0.44	590	4.36	4.78	4.65	–
CC1CCc2ccccc2N1S(=O)(=O)c1ccc(F)cc1 (stereo unspecified)	4.92	4.17	0.3	5.58	590	3.90	3.65	3.78	–
CC1CCc2ccccc2N1S(=O)(=O)c1ccc(Cl)cc1 (stereo unspecified)	5.07	4.69	1.28	2.43	590	4.36	4.80	4.72	–
CC1CCc2ccccc2N1S(=O)(=O)c1ccc(Br)cc1 (stereo unspecified)	5.18	5.13	0.53	1.1	590	4.40	4.86	4.67	–
CC1CCc2ccccc2N1S(=O)(=O)c1ccc(N)cc1 (stereo unspecified)	< 4.78	4.45	1.78	< 2.13	590	4.43	4.70	4.25	–
CC1CCc2ccccc2N1S(=O)(=O)c1ccc([N+](=O)[O-])cc1 (stereo unspecified)	5.08	3.61	21.7	30	590	3.81	4.94	< 3.57	7
COc1ccc(S(=O)(=O)N2c3ccccc3CCC2C)cc1 (stereo unspecified)	4.93	5.22	0.37	0.5	590	4.36	4.80	4.57	–
O=C(Cn1ccnc1[N+](=O)[O-])NCc1ccccc1 [BENZNIDAZOLE]	–	–	–	–	–	–	5.81	–	–
Nc1nc(N)nc(Nc2ccc([As]3SCC(CO)S3)cc2)n1 (stereo unspecified) [MELARSOPROL]	–	–	–	–	–	8.10	–	–	–
CCCCCCCCCCCCCCCCOP(=O)([O-])OCC[N+](C)(C)C [MILTEFOSINE]	–	–	–	–	–	–	–	6.60	–
